Measurements taken from ChEMBL document CHEMBL5724801, “EUbOPEN Chemogenomics Library - Multiplex” (2024).
Where “and” joins values, the source holds several entries; their conditions need not be identical. Equal values may be shown once.

Assays:
HEK-293T = assay: Multiplex assay against HEK293T; format: toxicity, cell-based; conditions: human
In short: (§1)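 Values for tubulin, mitochondrial-mass and membrane-permeability phenotypes are per cents of cells with healthy nuclei. These cells were identified by CellPathfinder machine-learning gating of live cells that had been stained at seeding with Hoechst33342, BioTracker Green Microtubule Cytoskeleton Dye, MitoTracker Red and Annexin V Alexa Fluor 680 and imaged on a CQ1 microscope at 37°C and 5% CO2 after compound addition. The gating first set Hoechst high-intensity objects apart from normal cells, then split normal cells into healthy, pyknosed or fragmented nuclei, and pyknosed cells into mitotic or apoptotic.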

Fibroblast = assay: Multiplex assay against human fibroblast; format: toxicity, cell-based; in short: as §1
[1] = 12 h, 1 µM, compound concentration 1 uM
[2] = 12 h, 10 µM, compound concentration 10 uM
[3] = 24 h, 1 µM, compound concentration 1 uM
[4] = 24 h, 10 µM, compound concentration 10 uM
[5] = 48 h, 1 µM, compound concentration 1 uM
[6] = 48 h, 10 µM, compound concentration 10 uM

## CCCCCC(O)/C=C/[C@H]1C(=O)CC(O)C1C/C=C\CCCC(=O)O (some centres not stated)
HEK-293T; [1]
  Population Apoptotic (%): 29% and 39%
  Population Fragmented Nuclei (%): 8% and 7%
  Population Healthy Nuclei (%): 80% and 83%
  Population Hoechst High Intensity Objects (%): 8% and 6%
  Population Membrane Permeable-Phenotype (%): 0%
  Population Mitochondria Different-Phenotype (%): 44% and 56%
  Population Mitotic Cells (%): 70% and 60%
  Population Normal (%): 91% and 93%
  Population Pyknosed Nuclei (%): 11% and 9%
  Population Tubulin-Different-Phenotype (%): 23% and 20%
  Total Cell Count: 409 and 383
HEK-293T; [2]
  Population Apoptotic (%): 48% and 54%
  Population Fragmented Nuclei (%): 6%
  Population Healthy Nuclei (%): 79% and 77%
  Population Hoechst High Intensity Objects (%): 9% and 7%
  Population Membrane Permeable-Phenotype (%): 0%
  Population Mitochondria Different-Phenotype (%): 48% and 59%
  Population Mitotic Cells (%): 51% and 46%
  Population Normal (%): 90% and 92%
  Population Pyknosed Nuclei (%): 14% and 15%
  Population Tubulin-Different-Phenotype (%): 31% and 25%
  Total Cell Count: 409 and 343
HEK-293T; [3]
  Population Apoptotic (%): 40% and 44%
  Population Fragmented Nuclei (%): 8% and 7%
  Population Healthy Nuclei (%): 83% and 84%
  Population Hoechst High Intensity Objects (%): 3% and 7%
  Population Membrane Permeable-Phenotype (%): 1% and 0%
  Population Mitochondria Different-Phenotype (%): 22% and 41%
  Population Mitotic Cells (%): 59% and 55%
  Population Normal (%): 96% and 92%
  Population Pyknosed Nuclei (%): 8% and 7%
  Population Tubulin-Different-Phenotype (%): 11% and 14%
  Total Cell Count: 611 and 492
HEK-293T; [4]
  Population Apoptotic (%): 27% and 44%
  Population Fragmented Nuclei (%): 10% and 9%
  Population Healthy Nuclei (%): 75% and 77%
  Population Hoechst High Intensity Objects (%): 4% and 9%
  Population Membrane Permeable-Phenotype (%): 0%
  Population Mitochondria Different-Phenotype (%): 29% and 50%
  Population Mitotic Cells (%): 72% and 55%
  Population Normal (%): 95% and 90%
  Population Pyknosed Nuclei (%): 13%
  Population Tubulin-Different-Phenotype (%): 16% and 21%
  Total Cell Count: 523 and 388
HEK-293T; [5]
  Population Apoptotic (%): 29% and 30%
  Population Fragmented Nuclei (%): 12% and 13%
  Population Healthy Nuclei (%): 79% and 81%
  Population Hoechst High Intensity Objects (%): 1% and 3%
  Population Membrane Permeable-Phenotype (%): 1% and 2%
  Population Mitochondria Different-Phenotype (%): 20% and 19%
  Population Mitotic Cells (%): 70% and 69%
  Population Normal (%): 98% and 96%
  Population Pyknosed Nuclei (%): 7% and 5%
  Population Tubulin-Different-Phenotype (%): 8% and 7%
  Total Cell Count: 864 and 775
HEK-293T; [6]
  Population Apoptotic (%): 22% and 51%
  Population Fragmented Nuclei (%): 12% and 10%
  Population Healthy Nuclei (%): 79% and 80%
  Population Hoechst High Intensity Objects (%): 1% and 3%
  Population Membrane Permeable-Phenotype (%): 0%
  Population Mitochondria Different-Phenotype (%): 17% and 26%
  Population Mitotic Cells (%): 77% and 48%
  Population Normal (%): 98% and 96%
  Population Pyknosed Nuclei (%): 8%
  Population Tubulin-Different-Phenotype (%): 7% and 8%
  Total Cell Count: 815 and 544
Fibroblast; [1]
  Population Apoptotic (%): 52% and 50%
  Population Fragmented Nuclei (%): 24% and 40%
  Population Healthy Nuclei (%): 65% and 41%
  Population Hoechst High Intensity Objects (%): 1% and 2%
  Population Membrane Permeable-Phenotype (%): 0% and 7%
  Population Mitotic Cells (%): 47% and 50%
  Population Normal (%): 98% and 97%
  Population Pyknosed Nuclei (%): 10% and 18%
  Population Tubulin-Different-Phenotype (%): 19% and 52%
  Total Cell Count: 172 and 169
Fibroblast; [2]
  Population Apoptotic (%): 42% and 34%
  Population Fragmented Nuclei (%): 16% and 20%
  Population Healthy Nuclei (%): 69% and 56%
  Population Hoechst High Intensity Objects (%): 0% and 2%
  Population Membrane Permeable-Phenotype (%): 0% and 3%
  Population Mitochondria Different-Phenotype (%): 1% and 7%
  Population Mitotic Cells (%): 57% and 65%
  Population Normal (%): 99% and 97%
  Population Pyknosed Nuclei (%): 13% and 23%
  Population Tubulin-Different-Phenotype (%): 16% and 41%
  Total Cell Count: 139 and 101
Fibroblast; [3]
  Population Apoptotic (%): 35% and 50%
  Population Fragmented Nuclei (%): 20% and 41%
  Population Healthy Nuclei (%): 70% and 50%
  Population Hoechst High Intensity Objects (%): 0% and 1%
  Population Membrane Permeable-Phenotype (%): 0% and 4%
  Population Mitochondria Different-Phenotype (%): 2% and 10%
  Population Mitotic Cells (%): 64% and 50%
  Population Normal (%): 99% and 98%
  Population Pyknosed Nuclei (%): 8%
  Population Tubulin-Different-Phenotype (%): 21% and 47%
